Measurements published in ChEMBL document CHEMBL2163276, “A peptide nucleic acid-aminosugar conjugate targeting transactivation response element of HIV-1 RNA genome shows a high bioavailability in human cells and strongly inhibits tat-mediated transactivation of HIV-1 transcription” (J Med Chem, 2012).
Values belong to the compound of their own block, whether it stands above or below them. The source made the active and inactive calls. The rule behind the calls is not given here.

Assays:
Nucleic Acid [1] = experiment: Binding affinity to HIV1 32-P labeled transactivation response element RNA at compound:RNA ratio of 1:1 after 1 hr by gel mobility shift assay; type: nucleic-acid assay; settings: Human immunodeficiency virus 1
Method in brief: (§1)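 10 nM 32P-labelled 82-nt TAR RNA run-off transcript (T7) incubated with conjugate in 50 mM Tris-HCl pH 7.8, 60 mM KCl, 5 mM MgCl2, 1 h at room temperature. Molar ratios of conjugate to RNA were 0–5.0. Samples were run on native 8% polyacrylamide gel in TBE, 100 V, 4 h, room temperature, then PhosphorImager read-out.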

Nucleic Acid [2] = experiment: Binding affinity to HIV1 32-P labeled transactivation response element RNA assessed as gel mobility shift at compound:RNA ratio of 0.5:1 after 1 hr by gel mobility shift assay; type: nucleic-acid assay; settings: Human immunodeficiency virus 1; method in brief: as §1
Nucleic Acid [3] = experiment: Inhibition of transactivation response element RNA-mediated transcription in HIV1 pseudovirions infected in human CEM cells assessed as reduction in luciferase activity incubated 48 hrs post-infection measured after 72 hrs by reporter gene assay; type: cell-based
Method in brief: (§2)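 CEM 12D7 cells (1×10^6 in 1 mL) infected 2 h with VSV-G-pseudotyped NL4-3.Luc.R-E- virions (14 ng p24), washed and cultured. Conjugate added 48 h post-infection. After 76 h, cells lysed and firefly luciferase measured; IC50 calculated. Mean of two independent experiments.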

[4] = Chemical stability of the compound in aqueous HCl solution after 3 days by HPLC analysis; type: physicochemical; settings: buffer, 72 h
Method in brief: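 Conjugate held in 0.1 M aqueous HCl at 37 °C for 3 days. HPLC retention time compared with untreated sample.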

Nucleic Acid [5] = experiment: Effect on HIV1 transactivation response element RNA-mediated LTR expression transfected in human CEM cells at 0.1 to 2 uM after 24 hrs by luciferase reporter gene assay; type: cell-based; settings: Human immunodeficiency virus 1, CCRF-CEM
Method in brief: (§3)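 CEM cells (0.5×10^6/well) transfected with pHIV-1 LTR-Luc (2 µg) and pRL-SV40 (500 ng), with or without pCMV-Tat (2 µg). Conjugates added 2 h later, and cells grown in RPMI/10% FBS at 37 °C. At 24 h, dual-luciferase read-out; firefly normalised to Renilla and expressed as % of untreated cells. Mean ± SEM of two independent experiments.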

CCRF-CEM [6] = experiment: Cytotoxicity against human CEM cells assessed as inhibition of [3H]thymidine incorporation at 0.1 and 0.5 mM after 48 hrs by scintillation counting; type: cell-based
Method in brief: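 CEM cells grown with conjugate (0.1 and 0.5 mM, dissolved in DMSO; final DMSO 5%) plus [methyl-3H]thymidine 5 µCi/mL for 48 h. Nucleic acids lysed with 1% NP-40, TCA-precipitated onto glass-fibre filters and scintillation counted. Results given as % of DMSO control, from three independent experiments.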

Nucleic Acid [7] = experiment: Induction of HIV1 transactivation response element RNA cleavage; type: nucleic-acid assay; settings: Human immunodeficiency virus 1
Nucleic Acid [8] = experiment: Inhibition of HIV1 transactivation response element RNA-mediated LTR expression transfected in human CEM cells coexpressing CMV-Tat at 1 uM after 24 hrs by luciferase reporter gene assay; type: cell-based; settings: Human immunodeficiency virus 1, CCRF-CEM; method in brief: as §3
Nucleic Acid [9] = experiment: Inhibition of HIV1 transactivation response element RNA-mediated LTR expression transfected in human CEM cells coexpressing CMV-Tat at 0.1 to 2 uM after 24 hrs by luciferase reporter gene assay; type: cell-based; settings: Human immunodeficiency virus 1, CCRF-CEM; method in brief: as §3
Nucleic Acid [10] = experiment: Inhibition of transactivation response element RNA-mediated transcription in HIV1 pseudovirions infected in human CEM cells assessed as reduction in luciferase activity at 800 nM incubated 48 hrs post-infection measured after 72 hrs by reporter gene assay; type: cell-based; settings: Human immunodeficiency virus 1, CCRF-CEM; method in brief: as §2
Nucleic Acid [11] = experiment: Induction of HIV1 transactivation response element RNA cleavage in presence of metal ion; type: nucleic-acid assay; settings: Human immunodeficiency virus 1
Nucleic Acid [12] = experiment: Inhibition of HIV1 transactivation response element RNA-mediated LTR expression transfected in human CEM cells coexpressing CMV-Tat at 1 and 2 uM after 24 hrs by luciferase reporter gene assay; type: cell-based; settings: Human immunodeficiency virus 1; CCRF-CEM; method in brief: as §3
[13] = Cellular uptake in human Huh7.5 cells at 1 uM after 10 hrs by DAPI/WGA-Rhodamine-staining based confocal microscopic analysis in presence of chloroquine; type: ADME, cell-based; settings: huh-7, 10 h
Method in brief: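 Huh7.5 cells incubated with 1 µM FITC-labelled conjugate, with or without the endosome disruptor chloroquine, for 10 h. Cells then PBS-washed, fixed in 4% paraformaldehyde, stained with WGA-rhodamine (membrane glycoproteins) and DAPI (nuclei), and imaged by confocal microscopy, FITC at 488 nm.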

CCRF-CEM [14] = experiment: Cellular uptake in human CEM cells up to 14 hrs by FACS analysis; type: ADME, cell-based
Method in brief: (§4)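 CEM cells taken in log phase and resuspended at 0.5×10^6 cells/mL in RPMI with 2% FBS, preincubated 30 min at 37 °C. Fluorescein-labelled conjugate added at 50 nM–1 µM and incubated. Cells harvested at 30 min, 3 h and 14 h, washed in PBS and scored for FITC-positive cells by FACScan, with propidium iodide (1 µg/mL) to exclude dead cells.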

CCRF-CEM [15] = experiment: Cellular uptake in human CEM cells at 1 uM after 12 hrs by confocal microscopic analysis; type: ADME, cell-based
Method in brief: (§5)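 CEM cells incubated 12 h with FITC-labelled conjugate (0.5 and 1 µM) or with 1 µM FITC-labelled naked PNA. Cells then washed, nuclei DAPI-stained, and imaged by confocal microscopy with FITC read at 488 nm.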

CCRF-CEM [16] = experiment: Cellular uptake in human CEM cells at 0.3 uM within 14 hrs by FACS analysis; type: ADME, cell-based; method in brief: as §4
CCRF-CEM [17] = experiment: Cellular uptake in human CEM cells at 0.2 uM within 30 mins by FACS analysis; type: ADME, cell-based; settings: 0.5 h; method in brief: as §4
CCRF-CEM [18] = experiment: Cellular uptake in human CEM cells at 50 nM to 1 uM by FACS analysis; type: ADME, cell-based; settings: 0.05 µM, TDE = time-dependent effect; method in brief: as §4
CCRF-CEM [19] = experiment: Cellular uptake in human CEM cells at 0.2 uM within 14 hrs by FACS analysis; type: ADME, cell-based; method in brief: as §4
CCRF-CEM [20] = experiment: Cellular uptake in human CEM cells up to 14 hrs by FACS analysis at 37 degC; type: ADME, cell-based; method in brief: as §4
CCRF-CEM [21] = experiment: Cellular uptake in human CEM cells at 0.5 uM after 12 hrs by confocal microscopic analysis; type: ADME, cell-based; method in brief: as §5
CCRF-CEM [22] = experiment: Cellular uptake in human CEM cells up to 14 hrs by FACS analysis at 4 degC; type: ADME, cell-based; method in brief: as §4
[23] = Cytotoxicity against human CEM cells assessed as cell viability at 0.2 to 1 uM by propidium iodide-staining based flow cytometric analysis; settings: CCRF-CEM cells, read-out: Activity
Method in brief: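 CEM cells exposed to labelled conjugate at 0.2–1 µM under uptake-assay conditions. Viability scored by propidium iodide exclusion during flow cytometry.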

[24] = Human immunodeficiency virus 1, CCRF-CEM

- Activity (Nucleic Acid [1]): Active
- Activity (Nucleic Acid [2]): 50%
- IC50 (Nucleic Acid [3]; [24]): 800 nM
- Stability [4]: Stable
- Activity (Nucleic Acid [7]): inactive
- Activity (Nucleic Acid [11]): inactive
SMILES: CO[C@H]1O[C@H](CN)[C@@H](OCCCCCC(=O)NCCN(CC(=O)NCCN(CC(=O)NCCN(CC(=O)NCCN(CC(=O)NCCN(CC(=O)NCCN(CC(=O)NCCN(CC(=O)NCCN(CC(=O)NCCN(CC(=O)NCCN(CC(=O)NCCN(CC(=O)NCCN(CC(=O)NCCN(CC(=O)NCCN(CC(=O)NCCN(CC(=O)NCCN(CC(N)=O)C(=O)Cn2cc(C)c(=O)[nH]c2=O)C(=O)Cn2ccc(N)nc2=O)C(=O)Cn2cc(C)c(=O)[nH]c2=O)C(=O)Cn2cnc3c(N)ncnc32)C(=O)Cn2cnc3c(=O)[nH]c(N)nc32)C(=O)Cn2cnc3c(N)ncnc32)C(=O)Cn2ccc(N)nc2=O)C(=O)Cn2cc(C)c(=O)[nH]c2=O)C(=O)Cn2ccc(N)nc2=O)C(=O)Cn2cnc3c(=O)[nH]c(N)nc32)C(=O)Cn2cnc3c(=O)[nH]c(N)nc32)C(=O)Cn2cnc3c(N)ncnc32)C(=O)Cn2ccc(N)nc2=O)C(=O)Cn2ccc(N)nc2=O)C(=O)Cn2ccc(N)nc2=O)C(=O)Cn2cc(C)c(=O)[nH]c2=O)[C@H](O)[C@H]1N
- inhibition (Nucleic Acid [3]; [24]): Dose-dependent effect
- Activity (Nucleic Acid [5]): inactive
- Activity (CCRF-CEM [6]): Non-toxic
- inhibition (Nucleic Acid [8]): 75%
- inhibition (Nucleic Acid [9]): Active
- inhibition (Nucleic Acid [10]): 50%

SMILES: Cc1cn(CC(=O)N(CCNC(=O)CN(CCNC(=O)CN(CCNC(=O)CN(CCNC(=O)CN(CCNC(=O)CN(CCNC(=O)CN(CCNC(=O)CN(CCNC(=O)CN(CCNC(=O)CN(CCNC(=O)CN(CCNC(=O)CN(CCNC(=O)CN(CCNC(=O)CN(CCNC(=O)CN(CCNC(=O)CN(CCN)C(=O)Cn2cc(C)c(=O)[nH]c2=O)C(=O)Cn2ccc(N)nc2=O)C(=O)Cn2ccc(N)nc2=O)C(=O)Cn2ccc(N)nc2=O)C(=O)Cn2cnc3c(N)ncnc32)C(=O)Cn2cnc3c(=O)[nH]c(N)nc32)C(=O)Cn2cnc3c(=O)[nH]c(N)nc32)C(=O)Cn2ccc(N)nc2=O)C(=O)Cn2cc(C)c(=O)[nH]c2=O)C(=O)Cn2ccc(N)nc2=O)C(=O)Cn2cnc3c(N)ncnc32)C(=O)Cn2cnc3c(=O)[nH]c(N)nc32)C(=O)Cn2cnc3c(N)ncnc32)C(=O)Cn2cc(C)c(=O)[nH]c2=O)C(=O)Cn2ccc(N)nc2=O)CC(N)=O)c(=O)[nH]c1=O
- inhibition (Nucleic Acid [12]): inactive

- Drug uptake [13]: Active
- Drug uptake (CCRF-CEM [14]): Dose-dependent effect
- Drug uptake (CCRF-CEM [15]): 99%
- Drug uptake (CCRF-CEM [16]): 100%
- Drug uptake (CCRF-CEM [17]): 10%
- Drug uptake (CCRF-CEM [18]): tde
- Drug uptake (CCRF-CEM [19]): 85%
- Drug uptake (CCRF-CEM [20]): Active
- Drug uptake (CCRF-CEM [21]): 90%
- Drug uptake (CCRF-CEM [22]): Active
SMILES: CO[C@H]1O[C@H](CN)[C@@H](OCCCCCC(=O)NCCN(CC(=O)NCCN(CC(=O)NCCN(CC(=O)NCCN(CC(=O)NCCN(CC(=O)NCCN(CC(=O)NCCN(CC(=O)NCCN(CC(=O)NCCN(CC(=O)NCCN(CC(=O)NCCN(CC(=O)NCCN(CC(=O)NCCN(CC(=O)NCCN(CC(=O)NCCN(CC(=O)NCCN(CC(=O)N[C@@H](CCCCNC(=S)Nc2ccc(-c3c4ccc(=O)cc-4oc4cc(O)ccc34)c(C(=O)O)c2)C(N)=O)C(=O)Cn2cc(C)c(=O)[nH]c2=O)C(=O)Cn2ccc(N)nc2=O)C(=O)Cn2cc(C)c(=O)[nH]c2=O)C(=O)Cn2cnc3c(N)ncnc32)C(=O)Cn2cnc3c(=O)[nH]c(N)nc32)C(=O)Cn2cnc3c(N)ncnc32)C(=O)Cn2ccc(N)nc2=O)C(=O)Cn2cc(C)c(=O)[nH]c2=O)C(=O)Cn2ccc(N)nc2=O)C(=O)Cn2cnc3c(=O)[nH]c(N)nc32)C(=O)Cn2cnc3c(=O)[nH]c(N)nc32)C(=O)Cn2cnc3c(N)ncnc32)C(=O)Cn2ccc(N)nc2=O)C(=O)Cn2ccc(N)nc2=O)C(=O)Cn2ccc(N)nc2=O)C(=O)Cn2cc(C)c(=O)[nH]c2=O)[C@H](O)[C@H]1N
- viability at 1 µM [23]: > 95%
